The nature of test [1]: inhibitors of TNFa-induced NFkB p65 translocation, primary screen, imaging, HUVEC, MLSMR starter and 10KST1 sets (AID 438).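 For inhibition: signal is the nuclear over cytoplasmic p65 intensity ratio per well.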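 Note: compound added about 3h40 before a 20 min TNFalpha stimulation.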 To be noted: HUVEC TNFa-induced p65 nuclear translocation; cell count: measured here: nuclei count (cytotoxicity indicator), at 2.08 µM; inhibition: at 2 µM, stronger effect = higher value, 0% TNFa-plus-vehicle, 100% no-TNFa wells.
A short description of test [2]: inhibitors of E-selectin induction by TNFa, primary screen, imaging, HUVEC, immunofluorescence, MLSMR starter and 10KST1 sets (AID 487;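 active = visually confirmed hit in the image check and inhibition above 20%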;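 for inhibition: signal is fraction of cell area covered by stained E-selectin grains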;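 for nuclei count: 100% = median nuclei count of all wells on the same plate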). To be noted: HUVEC TNFalpha-induced E-selectin immunofluorescence imaging, at 2 µM; inhibition: stronger effect = higher value; nuclei count: measured here: cell number, toxicity.
Test [3] can be described thus: DUSP6 inhibitors restoring Erk phosphorylation by chemical complementation, primary imaging in DUSP6-transfected HeLa (AID 609;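 active = compounds giving at least 50% inhibition in the cell-based MKP-3 phosphatase rescue imaging test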;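 for inhibition: phospho-Erk level distribution per well compared with pooled transfected vehicle control wells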). Particulars: HeLa MKP-3 transfected, phospho-Erk imaging KS statistic, at 10 µM, cells stimulated with TPA for 15 min.
Test [4] concerns the target Dual specificity protein phosphatase 6 (Homo sapiens) (UniProt Q16828). The description is as above. To be noted: HeLa MKP-3 transfected, phospho-Erk imaging KS statistic; at 10 µM; stronger effect = higher value; cells stimulated with TPA for 15 min.
Test [5] concerns the target Voltage-gated potassium channel subunit beta-2 (Rattus norvegicus) (UniProt P62483). In words: KvBeta enzyme negative modulators, primary screen, biochemical, NADPH fluorescence (AID 622;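 active = fluorescence slope higher than the sample average by over 3 SD, cut at about -0.22 in these data, passing the limit was not always enough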;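 note: slope of raw intensity against log time taken from 70 to 1610 s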). Particulars: recombinant KvBeta, 4-cyanobenzaldehyde reduction, at 10 µM, stronger effect = higher value.
Test [6] has the same target. In words: KvBeta positive modulators, primary screen, biochemical, NADPH fluorescence (AID 623;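 active = NADPH fluorescence slope more negative than the mean of all samples by about 3 SD, 99.7% confidence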;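 note: fluorescence intensity change per second fitted from 20 to 320 s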). Particulars: Recombinant KvBeta, NADPH fluorescence decrease slope, 10 min; at 10 µM; stronger effect = lower value.
For test [7], the target named is Alpha-2C adrenergic receptor (Homo sapiens) (UniProt P18825). In words: modulators of alpha2C/GIRK thallium flux, primary screen, cell-based, HEK293 alpha2C/GIRK1/2 (AID 624;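 active = fluorescence slope after compound addition differing from the mean of all screened samples at 99.7% confidence, in either direction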;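 note: slope of fluorescence ratio to pre-addition baseline per second over 15 to 24 s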). To be noted: thallium flux BTC fluorescence, at 10 µM, actives lie on both sides.
A short description of test [8]: inhibitors of larval lipid processing in zebrafish, primary screen, whole organism, PED6 fluorescence, gall bladder and intestine (AID 686;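 active = a full or partial loss of lipid-probe fluorescence in the fish gall bladder, intestine or both, judged by eye; inactive = no fluorescence loss, or compound toxic to the fish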;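 note: larvae 5 to 7 days old with five fish per well; signal comes from phospholipase A2 cleavage of quenched PED6 carried via bile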). To be noted: Zebrafish larvae PED6 lipid processing, fluorescence scoring; screened at 20 µM (by protocol). In outline: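 System: live zebrafish larvae aged 5-7 days, whole organism; measure: graded gall bladder and intestinal fluorescence inhibition per well; incubation: overnight exposure; reagent: ingested quenched lipid PED6 at 100 nM; signal: By-eye fluorescence microscopy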

The nature of test [9]: inhibitors of Chlamydomonas gravitaxis, primary screen, whole organism, Chlamydomonas reinhardtii, WT vs cilia-less mutant, absorbance, 96-well (AID 463189;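 active = inhibition at or above 50% relative to wild type and mutant plate controls; inactive = inhibition below 50%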;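 note: 0% = wild type cc124 cells in DMSO and 100% = ciliumless bld1 mutant cells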). Particulars: OD600 absorbance, 2 days, at 10 µM, stronger effect = higher value.
Where [10] appears, read: measured here: cell density z-score.
Where [11] appears, read: measured here: nuclear c-Myc green intensity z-score.
Setting [12] is: measured here: nuclear pErk red intensity z-score, stronger effect = higher value.

The results in this text go back to PubChem BioAssay.

The source made the active and inactive calls.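 Rule for the calls, unless noted: active = inhibition above 20% together with a positive visual image hit; inconclusive = visual image hit but inhibition not above 20%; inactive = no visual image hit.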

Chain of Alpha-2C adrenergic receptor (Homo sapiens) (P18825 whole entry, looked up): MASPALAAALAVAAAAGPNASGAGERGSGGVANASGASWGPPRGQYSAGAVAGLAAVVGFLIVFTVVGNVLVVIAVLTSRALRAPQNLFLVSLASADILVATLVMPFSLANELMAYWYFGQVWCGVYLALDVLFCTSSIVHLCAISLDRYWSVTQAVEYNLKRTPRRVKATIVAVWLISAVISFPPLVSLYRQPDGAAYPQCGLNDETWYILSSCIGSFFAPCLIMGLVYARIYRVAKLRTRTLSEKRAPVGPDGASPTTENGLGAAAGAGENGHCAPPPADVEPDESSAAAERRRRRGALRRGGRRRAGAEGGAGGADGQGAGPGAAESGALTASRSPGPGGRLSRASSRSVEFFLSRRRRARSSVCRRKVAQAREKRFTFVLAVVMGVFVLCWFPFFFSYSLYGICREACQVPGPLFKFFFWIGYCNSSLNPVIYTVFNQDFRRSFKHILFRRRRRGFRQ
Chain of Dual specificity protein phosphatase 6 (Homo sapiens) (Q16828 whole entry, looked up): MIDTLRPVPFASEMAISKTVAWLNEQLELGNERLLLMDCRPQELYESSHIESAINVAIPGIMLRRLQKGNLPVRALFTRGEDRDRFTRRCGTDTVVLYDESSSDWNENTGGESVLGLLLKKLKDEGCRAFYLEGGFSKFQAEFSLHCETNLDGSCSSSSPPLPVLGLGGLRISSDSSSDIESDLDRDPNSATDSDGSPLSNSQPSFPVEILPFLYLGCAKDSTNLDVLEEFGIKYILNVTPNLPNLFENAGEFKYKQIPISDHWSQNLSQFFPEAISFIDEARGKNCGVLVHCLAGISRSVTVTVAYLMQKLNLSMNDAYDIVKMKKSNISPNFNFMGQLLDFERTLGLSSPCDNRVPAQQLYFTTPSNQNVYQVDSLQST
Chain of Voltage-gated potassium channel subunit beta-2 (Rattus norvegicus) (P62483 whole entry, looked up): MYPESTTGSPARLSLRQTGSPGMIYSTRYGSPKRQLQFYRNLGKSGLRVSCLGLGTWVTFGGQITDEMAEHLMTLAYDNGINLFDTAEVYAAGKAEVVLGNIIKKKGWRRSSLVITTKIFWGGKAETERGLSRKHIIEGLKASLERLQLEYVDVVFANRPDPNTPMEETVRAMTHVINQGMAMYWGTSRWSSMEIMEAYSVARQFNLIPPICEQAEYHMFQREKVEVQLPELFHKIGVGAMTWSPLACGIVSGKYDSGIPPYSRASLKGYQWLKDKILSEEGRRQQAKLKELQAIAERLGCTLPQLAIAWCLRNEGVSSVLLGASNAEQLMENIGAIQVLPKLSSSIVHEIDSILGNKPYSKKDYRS

In the case of `O=C(O)CC(NCc1ccco1)C(=O)OCCc1ccccc1` (centres undefined), the cell count in test [1] was 534. For the same molecule, the inhibition (usually the drop in the measured response relative to a control, in per cent) in test [1] is -1.9% (inactive); in test [2], 6.5% (inactive); in test [4], -1.75% (inactive); in test [9] it was 32.9% (inactive). In addition, the nuclei count in test [2] was determined as 116%. Moreover, the z-score in test [3] (setting [10]) is -0.641; in test [3] (setting [11]) it was 0.383; in test [3] (setting [12]) it was -0.409. Moreover, the fluorescence slope in test [5] is -0.398 (inactive). For the same molecule, in test [6], the NADPH fluorescence slope is 5.7e-06 (inactive). In test [7], the slope is 0.00596 (inactive). Also, in [8], the molecule was called inactive.

`CC(O)Cn1ccccc1=N` (centres undefined): the cell count in test [1] turned out to be 352. Also, the inhibition is -2% (inactive) in test [1], -146% (inactive) in test [2], -2.29% (inactive) in test [4] and 21.9% (inactive) in test [9]. The molecule further gave a nuclei count in test [2] of 105%. Also, the z-score in test [3] (setting [10]) is 0.162; in test [3] (setting [11]) it was -0.0061; in [3] (setting [12]) it was 0.0768. The fluorescence slope in [5] was -0.293 (inactive). Further, in [6], the NADPH fluorescence slope was 7.7e-06 (inactive). Also, in [7], the slope was 0.00523 (inactive). Moreover, the result in test [8] was inactive.

For the molecule `Cc1c(C(Nc2ccccn2)c2ccccc2)c(=O)n(-c2ccccc2)n1C` (centres undefined), the cell count in [1] came to 522. The inhibition is -5.3% (inactive) in [1], -96.1% (inactive) in [2], -9.7% (inactive) in [4] and 23.1% (inactive) in test [9]. Moreover, the nuclei count in test [2] stood at 136%. Moreover, the z-score in test [3] (setting [10]) was -0.885; in test [3] (setting [11]), 0.0466; in test [3] (setting [12]), 1.12. Moreover, in test [5], the fluorescence slope is -0.508 (inactive). In test [6], the NADPH fluorescence slope is -9.6e-05 (inactive). The slope in [7] is 0.00524 (inactive). Besides, the call in test [8] was inactive.

With `O=S(=O)(O)c1nc2ccccc2n1Cc1ccc(Cl)cc1Cl`, the cell count in test [1] came out at 405. In addition, the inhibition was -4.7% (inactive) in test [1], -102% (inactive) in [2], 20.8% (inactive) in test [4] and 27.2% (inactive) in test [9]. The nuclei count in test [2] was found to be 149%. For the same molecule, the z-score in [3] (setting [10]) is -0.945; in test [3] (setting [11]), 0.195; in [3] (setting [12]), -1.66. In addition, in test [5], the fluorescence slope is -0.337 (inactive). Besides, the NADPH fluorescence slope in test [6] is -1.5e-05 (inactive). The slope in test [7] was 0.00557 (inactive). The result in test [8] was inactive.

`COc1ccc(/C(O)=C2/C(=O)C(=O)N(CCN3CCOCC3)C2c2ccccn2)cc1` (centres undefined): the cell count in test [1] amounted to 316. Also, the inhibition in test [1] was -13.6% (inactive); in test [2], 25.6% (inactive); in [4], -7.79% (inactive); in test [9], 25.9% (inactive). In test [2], this molecule registered a nuclei count of 75.8%. In addition, the figures for the z-score in [3] (setting [10]), in [3] (setting [11]) and in test [3] (setting [12]) were -1.25, 0.879 and 1.18, respectively. In addition, the fluorescence slope in test [5] was -0.44 (inactive). For the same molecule, in test [6], the NADPH fluorescence slope was -1.3e-05 (inactive). In addition, the slope in [7] was 0.00633 (inactive). Also, in test [8], the molecule was called inactive.

In the case of `CCOC(=O)C1=C(C)NC(=O)NC1c1ccc2c(c1)OCO2` (centres undefined), the cell count in test [1] was 603. In addition, the inhibition in [1] is -9.5% (inactive); in test [2] it was -11.9% (inactive); in test [4], -13.3% (inactive); in [9], -6.75% (inactive). In addition, in [2], the nuclei count was found to be 154%. The z-score in [3] (setting [10]) was 0.562; in test [3] (setting [11]), 0.385; in test [3] (setting [12]) it was -0.648. The fluorescence slope in test [5] was -0.387 (inactive). Besides, the NADPH fluorescence slope in [6] is -7.4e-05 (inactive). Further, the slope in test [7] was 0.00581 (inactive). The outcome in test [8] was inactive.

In the case of `COc1cc(C)nc(N(C)S(=O)(=O)c2ccccc2Cl)n1`, in test [1], the cell count came to 587. In addition, the inhibition in test [1] is -9% (inactive); in test [2], 26.6% (inactive); in test [4], 9.82% (inactive); in test [9] it was -1.55% (inactive). In test [2], the nuclei count is 175%. Moreover, the figures for the z-score in test [3] (setting [10]), in [3] (setting [11]) and in test [3] (setting [12]) were 1.16, 0.469 and -0.133, respectively. Also, the fluorescence slope in test [5] was -0.36 (inactive). The NADPH fluorescence slope in test [6] is 3.2e-06 (inactive). The slope in [7] was 0.00436 (inactive). For the same molecule, in test [8], the call was inactive.

In the case of `COCCNc1cc(C)c(C#N)c2nc3ccccc3n12`, the cell count in test [1] turned out to be 564. Moreover, the inhibition in test [1] was 2.6% (inactive); in [2] it was -78.8% (inactive); in test [4], 13.9% (inactive); in [9], -12.3% (inactive). In addition, the nuclei count in test [2] is 108%. Further, the z-score in test [3] (setting [10]) was -2.44; in test [3] (setting [11]), 1.04; in [3] (setting [12]), -1.31. Further, the fluorescence slope in [5] was -0.383 (inactive). Besides, in test [6], the NADPH fluorescence slope is 1.2e-06 (inactive). Besides, in test [7], the slope was 0.00535 (inactive). The molecule was classed as inactive in test [8].

Consider `CN1C(=O)C2(N=c3ccccc3=N2)c2ccccc21`, for which the cell count in test [1] amounted to 527. Further, the inhibition was -4.5% (inactive) in test [1], -152% (inactive) in test [2], 7.73% (inactive) in test [4] and 9.55% (inactive) in [9]. The nuclei count in test [2] came to 209%. The z-score in test [3] (setting [10]) is -0.677; in test [3] (setting [11]) it was 0.303; in test [3] (setting [12]), 0.421. The fluorescence slope in test [5] was -0.482 (inactive). Also, the NADPH fluorescence slope in test [6] is -4.4e-05 (inactive). For the same molecule, in test [7], the slope is 0.00491 (inactive). In addition, the outcome in test [8] was inactive.

Consider `COCc1[nH]nc2c1C(c1ccccc1OC)C(C#N)=C(N)O2` (centres undefined), for which the cell count in [1] was determined as 633. Moreover, the inhibition is -4.1% (inactive) in test [1], 27.6% (inactive) in test [2], -7.28% (inactive) in test [4] and 31.9% (inactive) in test [9]. This molecule came in with a nuclei count in test [2] of 101%. In addition, the results for the z-score in test [3] (setting [10]), in test [3] (setting [11]) and in test [3] (setting [12]) were 0.246, 0.997 and -0.624, respectively. Besides, the fluorescence slope in test [5] is -0.488 (inactive). Besides, in [6], the NADPH fluorescence slope was -1.1e-05 (inactive). Besides, the slope in [7] was 0.00544 (inactive). Also, the molecule was called inactive in test [8].

For the molecule `C=CCNc1sc(C(=O)C2CC2)c(N)c1C#N`, in [1], the cell count came out at 669. Also, the inhibition in test [1] was -24.9% (inactive); in test [2], -70.3% (inactive); in [4] it was 19.4% (inactive); in test [9], -5.34% (inactive). The molecule also showed a nuclei count in test [2] of 173%. The z-score in test [3] (setting [10]) is 0.613; in [3] (setting [11]), -1.22; in test [3] (setting [12]) it was 0.948. Further, in [5], the fluorescence slope was -0.366 (inactive). Further, the NADPH fluorescence slope in [6] was -3.3e-05 (inactive). The slope in [7] was 0.00551 (inactive). In addition, the molecule was classed as inactive in test [8].

Turning to `CCOC(=O)c1ccc(NC(=O)CCC(CC)C(=O)O)cc1` (centres undefined), the cell count in test [1] stood at 402. Further, the inhibition in [1] was -23.7% (inactive); in test [2] it was -228% (inactive); in test [4], 27.7% (inactive); in test [9], -1.41% (inactive). In [2], this molecule came in with a nuclei count of 167%. The results for the z-score in [3] (setting [10]), in test [3] (setting [11]) and in test [3] (setting [12]) were 1.04, -1.56 and -0.382, respectively. Besides, the fluorescence slope in [5] was -0.349 (inactive). In addition, the NADPH fluorescence slope in test [6] was -9.3e-06 (inactive). Moreover, the slope in test [7] is 0.00545 (inactive). The molecule was classed as inactive in [8].

For `Cn1c(N2CCOCC2)nc2c1c(=O)n(Cc1ccc(Cl)c(Cl)c1)c(=O)n2C`, the cell count in test [1] is 616. In addition, the inhibition in test [1] was -1.9% (inactive); in test [2] it was -39.8% (inactive); in test [4], 2.46% (inactive); in test [9] it was 24.4% (inactive). Moreover, in test [2], the nuclei count stood at 146%. The z-score in test [3] (setting [10]) was -0.645; in test [3] (setting [11]) it was 0.0379; in [3] (setting [12]) it was -0.103. In addition, the fluorescence slope in [5] was -0.474 (inactive). Moreover, the NADPH fluorescence slope in test [6] was -0.000203 (inactive). Further, in [7], the slope was 0.00465 (inactive). Also, in test [8], the outcome was inactive.
